The target in assay [1] is D(2) dopamine receptor (Bos taurus) (UniProt P20288). Briefly: Compound was tested for inhibition of [3H]spiroperidol binding against Dopamine receptor D2 at 10e-5 M.
Assay [2] concerns the target T1, D(1A) dopamine receptor (Rattus norvegicus, UniProt P18901). Kind of assay: Displacement of [3H]fenoldopam from Dopamine receptor D1 of rat striatum membranes. The assay is classed as cell membranes, Membrane. In general terms: Displacement assays read how much labelled ligand stays bound in the presence of the test substance.
The target in assay [3] is D(2) dopamine receptor (Bos taurus, UniProt P20288). Kind of assay: Compound was tested for inhibition of [3H]spiroperidol binding against Dopamine receptor D2. Put shortly:
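Washed bovine anterior pituitary membranes (500 μg protein) incubated 20 min at 37 °C with 0.2–0.3 nM [3H]spiroperidol in Tris-HCl pH 7.4, MgSO4, 2 mM EDTA, 0.1% ascorbate.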

Assay [4] has as its target D(2) dopamine receptor (Bos taurus) (UniProt P20288). Kind of assay: Compound was tested for inhibition of [3H]spiroperidol binding against Dopamine receptor D2 at 10e-5 M; IA= Inactive.
Assay [5] deals with T1, D(1A) dopamine receptor. Kind of assay: Compound was tested for binding affinity against dDopamine receptor D1 using [3H]fenoldopam as a radioligand.

One may read the inhibition as the change of the read-out against control, counted positive when it falls. The low end stands for a weak effect, the high end for a strong effect. A word on the Ki: it is the equilibrium dissociation constant of an inhibitor or competing ligand from its target. Lower therefore signals higher affinity.

Each structure is given as a SMILES string.

Chain of D(2) dopamine receptor (Bos taurus) (P20288 whole entry): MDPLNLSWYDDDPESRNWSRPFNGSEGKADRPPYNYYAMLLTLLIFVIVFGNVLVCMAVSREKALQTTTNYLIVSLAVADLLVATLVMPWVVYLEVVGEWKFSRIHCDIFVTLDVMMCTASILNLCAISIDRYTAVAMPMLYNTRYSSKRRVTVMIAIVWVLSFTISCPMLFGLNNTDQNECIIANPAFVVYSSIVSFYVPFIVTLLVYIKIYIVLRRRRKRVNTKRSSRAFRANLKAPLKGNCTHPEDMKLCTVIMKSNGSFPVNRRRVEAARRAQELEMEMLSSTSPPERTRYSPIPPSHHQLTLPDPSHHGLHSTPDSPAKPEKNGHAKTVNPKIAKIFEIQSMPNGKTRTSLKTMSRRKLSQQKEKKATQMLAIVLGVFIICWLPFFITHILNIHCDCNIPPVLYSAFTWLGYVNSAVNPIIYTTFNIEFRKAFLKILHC
T1 sequence (P18901 whole entry): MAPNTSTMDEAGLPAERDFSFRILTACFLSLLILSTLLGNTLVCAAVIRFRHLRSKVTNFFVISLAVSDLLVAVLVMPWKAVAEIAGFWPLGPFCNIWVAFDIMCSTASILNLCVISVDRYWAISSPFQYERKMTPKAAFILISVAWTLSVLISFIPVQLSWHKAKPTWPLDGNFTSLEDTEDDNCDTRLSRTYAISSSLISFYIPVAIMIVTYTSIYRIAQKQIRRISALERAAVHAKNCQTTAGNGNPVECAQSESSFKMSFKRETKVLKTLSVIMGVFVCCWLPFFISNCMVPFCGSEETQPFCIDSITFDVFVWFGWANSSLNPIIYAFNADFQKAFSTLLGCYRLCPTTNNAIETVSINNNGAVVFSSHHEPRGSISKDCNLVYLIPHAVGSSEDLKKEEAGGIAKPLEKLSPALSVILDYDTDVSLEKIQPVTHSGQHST
Chain of D(2) dopamine receptor (P20288 whole entry): as the sequence (P20288 whole entry) above

Regarding `Oc1c(O)c(-c2ccccc2)c2c(c1Cl)CCNCC2`, in assay [1], the inhibition came out at 27%. The affinity in assay [2] corresponds to a Ki of 700 nM. On the same counts, the results for `CCCN(CCC)CCc1ccc(O)c(O)c1-c1ccccc1` are 29% and 1940 nM. Consider `NCC1c2cc(O)ccc2-c2c1ccc(O)c2O` (stereo unspecified), for which the Ki in assay [3] was determined as 5.74 µM; in assay [2], 43 nM. Compound `NCCc1ccc(O)c(O)c1-c1ccccc1` returned a Ki in assay [2] of 1500 nM. This compound also showed an inhibition in assay [4] below 20%. The compound `Oc1ccc(-c2c(O)c(O)c(Cl)c3c2CCNCC3)cc1` displayed a Ki in assay [2] of 1630 nM. This compound displayed an inhibition in assay [4] below 20%. In assay [2], `NCCc1ccc(O)c(O)c1-c1ccc(O)cc1` had a Ki of 1650 nM. Further, the inhibition in assay [4] was below 20%. As to `Oc1ccc(-c2c(O)c(O)cc3c2CCNCC3)cc1`, the Ki in assay [2] is above 3000 nM. Further, in assay [4], the inhibition was below 20%. Regarding `CCCN(CCC)CCc1ccc(O)c(O)c1-c1ccc(O)cc1`, the Ki turned out to be 1.8 µM in assay [3] and 1740 nM in assay [2]. Turning to `NCC1c2ccccc2-c2c1ccc(O)c2O` (stereo unspecified), the inhibition in assay [1] was 20%. The compound further gave a Ki in assay [2] of 380 nM. In assay [2], `Oc1cc2c(c(-c3ccccc3)c1O)CCNCC2` registered a Ki of 1790 nM. This compound also came in with an inhibition in assay [4] below 20%. `Oc1cc2c(cc1O)CCNCC2` displayed a Ki in assay [5] of 970 nM.

These data come from ChEMBL document CHEMBL1123459, “Synthesis and dopaminergic binding of 2-aryldopamine analogues: phenethylamines, 3-benzazepines, and 9-(aminomethyl)fluorenes” (J Med Chem, 1986).
